The results in this text go back to ChEMBL document CHEMBL1154428, “Cloning, nucleotide sequencing, and analysis of the AcrAB-TolC efflux pump of Enterobacter cloacae and determination of its involvement in antibiotic resistance in a clinical isolate” (2007).

Usually MIC stands for the least concentration at which growth counts as inhibited.

In test [1] the test system is Enterobacter cloacae. As to the kind of experiment: Antibacterial activity against drug-resistant AcrAB-TolC efflux pump deficient Enterobacter cloacae EcdeltaacrA isolate expressing pAP2 plasmid containing Enterobacter cloacae acrA gene by Etest. Type of test: functional.
Test [2] relates to Enterobacter cloacae. As to the kind of experiment: Antibacterial activity against drug-resistant AcrAB-TolC efflux pump deficient Enterobacter cloacae EcdeltaacrA isolate expressing pACYC184 plasmid by Etest. Type of test: functional.
Test [3] deals with Enterobacter cloacae. As to the kind of experiment: Antibacterial activity against drug-resistant Enterobacter cloacae EcDC64 isolate expressing AcrAB-TolC efflux pump by Etest. Type of test: functional.
Test [4] has as its system Enterobacter cloacae. As to the kind of experiment: Antibacterial activity against drug-resistant AcrAB-TolC efflux pump deficient Enterobacter cloacae EcdeltaacrA isolate by Etest. The format is functional.
Test [5] deals with Enterobacter cloacae. As to the kind of experiment: Antibacterial activity against drug-resistant Enterobacter cloacae EcDC64 isolate expressing AcrAB-TolC efflux pump in presence of 20 ug/ml efflux pump inhibitor Phe-Arg-beta-naphthylamide by Etest.
Test [6] relates to Enterobacter cloacae. As to the kind of experiment: Antibacterial activity against drug-resistant AcrAB-TolC efflux pump deficient Enterobacter cloacae EcdeltaacrA isolate expressing pAP3 plasmid containing Enterobacter aerogenes acrR gene by Etest. The format is functional.
Test [7] relates to Enterobacter cloacae. As to the kind of experiment: Antibacterial activity against drug-resistant AcrAB-TolC efflux pump deficient Enterobacter cloacae EcdeltaacrA isolate in presence of 20 ug/ml efflux pump inhibitor Phe-Arg-beta-naphthylamide by Etest. Type of test: functional.
Test [8] has as its system Enterobacter cloacae. As to the kind of experiment: Antibacterial activity against drug-resistant Enterobacter cloacae EcDC64 isolate expressing pAP1 containing Escherichia coli ampD by Etest. Type of test: functional.
Test [9] concerns Enterobacter cloacae. As to the kind of experiment: Antibacterial activity against drug-resistant AcrAB-TolC efflux pump deficient Enterobacter cloacae EcdeltaacrA isolate expressing pBGS18 plasmid by Etest. The format is functional.
For test [10], the system named is Enterobacter cloacae. As to the kind of experiment: Antibacterial activity against drug-resistant Enterobacter cloacae EcDC64 isolate expressing pBGS18 plasmid by broth microdilution method. (In general: In broth dilution the organism is exposed to a series of concentrations in liquid medium.)
For test [11], the system named is Enterobacter cloacae. As to the kind of experiment: Antibacterial activity against drug-resistant Enterobacter cloacae EcDC64 isolate expressing AcrAB-TolC efflux pump by broth microdilution method. The format is functional. The method, boiled down:
(§1)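 Broth microdilution MICs for detergents and dyes (SDS, sodium cholate, sodium deoxycholate, acriflavine, ethidium bromide, Triton X-100, crystal violet). E. cloacae inoculum 5 × 10^5 CFU/ml, incubated 16 to 20 h at 37°C. The MIC was the lowest concentration giving complete growth inhibition. The acrA knockout carries a kanamycin-resistance insertion made by Red-mediated recombination.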

Test [12] deals with Enterobacter cloacae. As to the kind of experiment: Antibacterial activity against drug-resistant Enterobacter cloacae EcDC64 isolate expressing pAP3 plasmid containing Enterobacter aerogenes acrR gene by broth microdilution method.
In test [13] the test system is Enterobacter cloacae. As to the kind of experiment: Antibacterial activity against drug-resistant AcrAB-TolC efflux pump deficient Enterobacter cloacae EcdeltaacrA isolate expressing pAP2 plasmid containing Enterobacter cloacae acrA gene by broth microdilution method. The format is functional. In short, it runs like this: as §1
In test [14] the test system is Enterobacter cloacae. As to the kind of experiment: Antibacterial activity against drug-resistant AcrAB-TolC efflux pump deficient Enterobacter cloacae EcdeltaacrA isolate by broth microdilution method. Type of test: functional. In short, it runs like this:
as §1

Test [15] has as its system Enterobacter cloacae. As to the kind of experiment: Antibacterial activity against drug-resistant AcrAB-TolC efflux pump deficient Enterobacter cloacae EcdeltaacrA isolate expressing pACYC184 plasmid by broth microdilution method. The format is functional. In short, it runs like this:
as §1

The test system of test [16] is Enterobacter cloacae. As to the kind of experiment: Antibacterial activity against drug-resistant AcrAB-TolC efflux pump deficient Enterobacter cloacae EcdeltaacrA isolate by standard disk diffusion method. Type of test: functional. In short, it runs like this: (§2)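 Standard disk diffusion on Mueller-Hinton agar with telithromycin, fusidic acid, novobiocin, nalidixic acid, rifampin and norfloxacin disks. The read-out is the inhibition zone diameter in mm. The acrA-deleted strain was complemented with acrA on pAP-2, and pACYC184 served as the empty vector.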
(Agar diffusion results depend on both activity and mobility in agar.)

Test [17] has as its system Enterobacter cloacae. As to the kind of experiment: Antibacterial activity against drug-resistant AcrAB-TolC efflux pump deficient Enterobacter cloacae EcdeltaacrA isolate expressing pACYC184 plasmid by standard disk diffusion method. The format is functional. In short, it runs like this: as §2
Test [18] relates to Enterobacter cloacae. As to the kind of experiment: Antibacterial activity against drug-resistant Enterobacter cloacae EcDC64 isolate expressing pBGS18 plasmid by standard disk diffusion method.
Test [19] deals with Enterobacter cloacae. As to the kind of experiment: Antibacterial activity against drug-resistant Enterobacter cloacae EcDC64 isolate expressing AcrAB-TolC efflux pump in presence of 20 ug/ml efflux pump inhibitor Phe-Arg-beta-naphthylamide by standard disk diffusion method. Type of test: functional. In short, it runs like this:
as §2

Test [20] deals with Enterobacter cloacae. As to the kind of experiment: Antibacterial activity against drug-resistant AcrAB-TolC efflux pump deficient Enterobacter cloacae EcdeltaacrA isolate in presence of 20 ug/ml efflux pump inhibitor Phe-Arg-beta-naphthylamide by standard disk diffusion method. Type of test: functional. In short, it runs like this:
as §2

The test system of test [21] is Enterobacter cloacae. As to the kind of experiment: Antibacterial activity against drug-resistant Enterobacter cloacae EcDC64 isolate expressing pAP3 plasmid containing Enterobacter aerogenes acrR gene by standard disk diffusion method.
Test [22] deals with Enterobacter cloacae. As to the kind of experiment: Antibacterial activity against drug-resistant Enterobacter cloacae EcDC64 isolate expressing AcrAB-TolC efflux pump by standard disk diffusion method. The format is functional. The method, boiled down: as §2
The subject of test [23] is Enterobacter cloacae. As to the kind of experiment: Antibacterial activity against drug-resistant AcrAB-TolC efflux pump deficient Enterobacter cloacae EcdeltaacrA isolate expressing pAP2 plasmid containing Enterobacter cloacae acrA gene by standard disk diffusion method. The format is functional. The method, boiled down:
as §2

Test [24] concerns Enterobacter cloacae.
Test [25] concerns Enterobacter cloacae. This is another data set of the same source.
Test [26] concerns Enterobacter cloacae. This is another data set of the same source.
The test system of test [27] is Enterobacter cloacae. Particulars: EcDC64.
Test [28] concerns Enterobacter cloacae. The source holds these as a separate data set.
Test [29] has as its system Enterobacter cloacae. The source holds these as a separate data set.
Test [30] deals with Enterobacter cloacae. This is another data set of the same source.

≈ marks a conversion by molar mass, not a printed value.

`C[C@@H](O)[C@H]1C(=O)N2C(C(=O)O)=C(SCCNC=N)C[C@H]12` [IMIPENEM ANHYDROUS]: the minimum inhibitory concentration (MIC) in the test on Enterobacter cloacae [1] was above 32 µg/mL; with Enterobacter cloacae [2], above 32 µg/mL; with Enterobacter cloacae [3], above 32 µg/mL; with Enterobacter cloacae [4], 24 µg/mL (≈ 80.2 µM); in the test on Enterobacter cloacae [5], 32 µg/mL; with Enterobacter cloacae [6], 24 µg/mL (≈ 80.2 µM). Further, the MIC in the test on Enterobacter cloacae [7] was 6 µg/mL; in the test on Enterobacter cloacae [8] it was 2 µg/mL (≈ 6.68 µM); in the test with Enterobacter cloacae [9], above 32 µg/mL.
`CCCCCCCCCCCCOS(=O)(=O)[O-].[Na+]` [SODIUM LAURYL SULFATE]: the MIC worked out at 8190 µg/mL against Enterobacter cloacae [10]; 8190 µg/mL against Enterobacter cloacae [11]; 1020 µg/mL against Enterobacter cloacae [12]; 4100 µg/mL with Enterobacter cloacae [13]; 256 µg/mL in the test with Enterobacter cloacae [14]; 128 µg/mL in the test on Enterobacter cloacae [15].
Consider `C[n+]1c2cc(N)ccc2cc2ccc(N)cc21.[Cl-]` [EUFLAVINE], for which the MIC against Enterobacter cloacae [10] amounted to 128 µg/mL; in the test on Enterobacter cloacae [11], 128 µg/mL; against Enterobacter cloacae [12], 32 µg/mL; with Enterobacter cloacae [13], 64 µg/mL; against Enterobacter cloacae [14], 16 µg/mL; against Enterobacter cloacae [15], 16 µg/mL.
Take `CC[n+]1c(-c2ccccc2)c2cc(N)ccc2c2ccc(N)cc21.[Br-]` [HOMIDIUM BROMIDE]: the MIC was 2050 µg/mL with Enterobacter cloacae [10]; 2050 µg/mL against Enterobacter cloacae [11]; 256 µg/mL against Enterobacter cloacae [12]; 1020 µg/mL against Enterobacter cloacae [13]; 128 µg/mL in the test with Enterobacter cloacae [14]; 64 µg/mL against Enterobacter cloacae [15].
On to `C[C@@H](O)[C@H]1C(=O)N2C(C(=O)O)=C(S[C@@H]3CN[C@H](C(=O)N(C)C)C3)[C@H](C)[C@H]12` [MEROPENEM], for which the MIC in the test on Enterobacter cloacae [1] was above 32 µg/mL; in the test with Enterobacter cloacae [2], above 32 µg/mL; in the test with Enterobacter cloacae [3] it was above 32 µg/mL; with Enterobacter cloacae [4], 24 µg/mL (≈ 62.6 µM); in the test on Enterobacter cloacae [5] it was 32 µg/mL; against Enterobacter cloacae [6] it was 24 µg/mL (≈ 62.6 µM). Besides, the MIC was 1 µg/mL in the test with Enterobacter cloacae [7], 0.75 µg/mL (≈ 1.96 µM) in the test with Enterobacter cloacae [8] and above 32 µg/mL against Enterobacter cloacae [9].
Consider `CC(=O)O[C@H]1C[C@@]2(C)[C@@H](C[C@@H](O)[C@H]3[C@@]4(C)CC[C@@H](O)[C@@H](C)[C@@H]4CC[C@@]32C)/C1=C(\CCC=C(C)C)C(=O)O` [FUSIDIC ACID], for which the “inhibition zone (IZ)” value was 0 mm in the test with Enterobacter cloacae [16]; 0 mm with Enterobacter cloacae [17]; 0 mm in the test with Enterobacter cloacae [18]; above 40 mm in the test on Enterobacter cloacae [19]; 26 mm in the test with Enterobacter cloacae [20]; 0 mm in the test with Enterobacter cloacae [21]. Besides, the “inhibition zone (IZ)” value in the test with Enterobacter cloacae [22] and in the test on Enterobacter cloacae [23] was 0 mm each time.
Turning to `CO[C@H]1/C=C/O[C@@]2(C)Oc3c(C)c(O)c4c(O)c(c(/C=N/N5CCN(C)CC5)c(O)c4c3C2=O)NC(=O)/C(C)=C\C=C\[C@H](C)[C@H](O)[C@@H](C)[C@@H](O)[C@@H](C)[C@H](OC(C)=O)[C@@H]1C` [RIFAMPIN], the “inhibition zone (IZ)” value stood at 13 mm with Enterobacter cloacae [16]; 8 mm in the test with Enterobacter cloacae [17]; 10 mm in the test with Enterobacter cloacae [18]; 26 mm with Enterobacter cloacae [19]; 28 mm in the test on Enterobacter cloacae [20]; 10 mm with Enterobacter cloacae [21]. Also, the “inhibition zone (IZ)” value in the test on Enterobacter cloacae [22] and with Enterobacter cloacae [23] was 0 mm in each case.
As to `CC[C@H]1OC(=O)[C@H](C)C(=O)[C@H](C)[C@@H](O[C@@H]2O[C@H](C)C[C@H](N(C)C)[C@H]2O)[C@](C)(OC)C[C@@H](C)C(=O)[C@H](C)[C@H]2N(CCCCn3cnc(-c4cccnc4)c3)C(=O)O[C@]12C` [TELITHROMYCIN], the “inhibition zone (IZ)” value with Enterobacter cloacae [16] is recorded as 19 mm; in the test on Enterobacter cloacae [17], 18 mm; with Enterobacter cloacae [18], 10 mm; in the test with Enterobacter cloacae [19] it was 32 mm; with Enterobacter cloacae [20], 34 mm; with Enterobacter cloacae [21], 12 mm. In addition, the figures for the “inhibition zone (IZ)” value in the test on Enterobacter cloacae [22] and in the test with Enterobacter cloacae [23] were 9 mm and 13 mm, respectively.
Take `CN(C)c1ccc(C(=C2C=CC(=[N+](C)C)C=C2)c2ccc(N(C)C)cc2)cc1.[Cl-]` [GENTIAN VIOLET]: the minimum inhibitory concentration (MIC) was 4100 µg/mL with Enterobacter cloacae [10]; 4100 µg/mL against Enterobacter cloacae [11]; 1020 µg/mL against Enterobacter cloacae [12]; 1020 µg/mL against Enterobacter cloacae [13]; 512 µg/mL against Enterobacter cloacae [14]; 256 µg/mL in the test with Enterobacter cloacae [15].
GENTAMICIN: the minimal inhibitory concentration (MIC) with Enterobacter cloacae [24] came out at 0.125 µg/mL; against Enterobacter cloacae [25], 1 µg/mL; in the test with Enterobacter cloacae [26] it was 0.25 µg/mL; in the test with Enterobacter cloacae [27], 1.5 µg/mL; against Enterobacter cloacae [28], 0.094 µg/mL; against Enterobacter cloacae [29], 0.125 µg/mL. Also, the MIC with Enterobacter cloacae [30] came out at 1 µg/mL.
